Measured values as given in ChEMBL document CHEMBL1122307, “Mitomycin C and porfiromycin analogues with substituted ethylamines at position 7” (J Med Chem, 1983).
Where “and” joins values, the source holds several entries; their conditions need not be identical. Equal entries are not always repeated.

Key:
[1] = Therapeutic ratio as optimal dose/minimal effective dose; format: ADME; conditions: mouse, p388; read-out: TR
[2] = Partition coefficient (logP); format: physicochemical; conditions: octanol/water
[3] = tested on: P388; experiment: Optimal dose required for antitumor activity against P-388 murine leukemia cells in mice.; format: functional, Mus musculus
In short: (§1)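 P-388 ascites leukemia, 10⁶ cells implanted ip in female CDF₁ mice. Six mice per dose, with 10 saline-injected controls. A six-mouse mitomycin C group was run at each dose in the same experiment. % T/C = median survival time treated/control × 100 at the optimal dose. MED is the lowest dose giving T/C ≥ 125.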

[4] = tested on: P388; experiment: Maximum % T/C with mitomycin C against P-388 murine leukemia cells in mice.; format: functional, Mus musculus; in short: as §1
[5] = tested on: P388; experiment: Minimum effective dose required for antitumor activity against P-388 murine leukemia cells; format: functional; conditions: Mus musculus, read-out: MED; in short: as §1
[6] = tested on: P388; experiment: Maximum % T/C against P-388 murine leukemia cells in mice.; format: functional, Mus musculus; in short: as §1
[7] = tested on: P388; experiment: Leukopenia % change in WBC at optimal dose on 3rd day.; format: functional, Mus musculus
[8] = tested on: L1210; experiment: Optimal dose required for antitumor activity L-1210 leukemia cells in mice.; format: functional, Mus musculus
In short: (§2)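 L-1210 leukemia in mice, run by the standard NCI protocol with one dose on day 1. % T/C is based on survival. Repeated assays are reported as both values.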

[9] = tested on: L1210; experiment: Maximum % T/C against L-1210 leukemia cells in mice.; format: functional, Mus musculus; in short: as §2
[10] = tested on: L1210; experiment: Minimum effective dose required for antitumor activity against L-1210 leukemia cells in mice.; format: functional; conditions: Mus musculus, read-out: MED; in short: as §2
[11] = tested on: B16; experiment: (§3) Median survival time (% T/C) after ip administration in B-16 melanoma in mice (dose mg/kg/day); format: functional, Mus musculus
In short: (§4)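 B-16 melanoma in mice, run by the standard NCI protocol. Drug given ip on days 1, 4 and 7, ten mice per dose. Read-outs were median survival time as % T/C of controls and average body-weight change in g.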

[12] = tested on: B16; experiment: Average weight change after ip administration of in B-16 melanoma in mice (dose mg/kg/day); format: functional, Mus musculus; in short: as §4
[13] = tested on: B16; experiment: (§5) Average weight change after ip administration in B-16 melanoma in mice (dose mg/kg/day); format: functional, Mus musculus; in short: as §4
[14] = tested on: B16; experiment: as §3; format: functional, Mus musculus; in short: as §4; remark: listed apart in the source
[15] = tested on: B16; experiment: as §5; format: functional, Mus musculus; in short: as §4; remark: listed apart in the source
[16] = tested on: B16; experiment: Tumor free survivors on 45th day after ip administration of in B-16 melanoma in mice (dose mg/kg/day); 0
[17] = tested on: B16; experiment: Tumor free survivors on 45th day after ip administration in B-16 melanoma in mice (dose mg/kg/day); 0
[18] = tested on: B16; experiment: as §3; format: functional; in short: as §4
[19] = tested on: B16; experiment: as §3; format: functional; in short: as §4; remark: listed apart in the source
[20] = tested on: B16; experiment: Average weight change after ip administration inB-16 melanoma in mice (dose mg/kg/day); format: functional, Mus musculus
In short: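 Mice bearing B-16 melanoma were tested under the standard NCI protocol at Arthur D. Little. Compound was injected ip on days 1, 4 and 7, with ten mice per dose. Average body-weight change is reported in g. Alongside it, median survival time was given as % T/C and cures as tumor-free survivors on day 45.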

Compound | selectivity ratio [1] | logP [2] | Dose [3] [mg/kg] | T/C [4] [%] | minimal effective dose [5] [mg/kg] | T/C [6] [%] | Change in WBC [7] [%] | Dose [8] [mg/kg] | T/C [9] [%] | minimal effective dose [10] [mg/kg] | T/C [11] | Average weight change [12] [g] | Average weight change [13] | T/C [14] [%] | Average weight change [15] [g] | Cures [16] | Cures [17] | T/C [18] | T/C [19] [%] | Average weight change [20] [g]
COC12[C@@H]3N[C@@H]3CN1C1=C(C(=O)C(NCCc3ccccc3)=C(C)C1=O)[C@@H]2COC(N)=O (stereo not given in full) | 16 | 2.48 | 25.6 | 194 | – | – | – | – | – | – | – | – | – | – | – | – | – | – | – | –
COC12[C@@H]3N[C@@H]3CN1C1=C(C(=O)C(NCCc3ccc(O)c(O)c3)=C(C)C1=O)[C@@H]2COC(N)=O (stereo not given in full) | 1 | – | 12.8 | 233 | 12.8 | 139 | – | – | – | – | – | – | – | – | – | – | – | – | – | –
COC12[C@@H]3N[C@@H]3CN1C1=C(C(=O)/C(=N/CCO)C(C)=C1O)[C@@H]2COC(N)=O (stereo not given in full) | 16 | -0.81 | 25.6 | 228 | 1.6 | 228 | -38 | – | – | – | – | – | – | – | – | – | – | – | – | –
COC12[C@@H]3N[C@@H]3CN1C1=C(C(=O)/C(=N/CCF)C(C)=C1O)[C@@H]2COC(N)=O (stereo not given in full) | 16 | 0.18 | 6.4 | 268 | 0.4 | >316 | – | – | – | – | – | – | – | – | – | – | – | – | – | –
COC(C/N=C1/C(=O)C2=C(C(O)=C1C)N1C[C@H]3N[C@H]3C1(OC)[C@H]2COC(N)=O)OC (stereo not given in full) | 8 | – | 6.4 | 224 | 0.8 | 200 | -44 | 24 | 151 | 6 | – | – | – | – | – | – | – | – | – | –
COC12[C@@H](COC(N)=O)C3=C(C(O)=C(C)/C(=N\CCS)C3=O)N1C[C@@H]1[C@H]2N1C (stereo not given in full) | 8 | – | 25.6 | 268 | 3.2 | 179 | – | 48 | 129 | 12 | – | – | – | – | – | – | – | – | – | –
CCSCC/N=C1/C(=O)C2=C(C(O)=C1C)N1C[C@H]3N[C@H]3C1(OC)[C@H]2COC(N)=O (stereo not given in full) | 8 | 1.66 | 12.8 | 268 | 1.6 | 205 | – | 24 | 141 | 12 | 190% and 175% and 144% | -1.7 | -1.2 g and -0.8 g | – | – | – | – | – | – | –
COC12[C@@H](COC(N)=O)C3=C(C(=O)C(C)=C(NCCCl)C3=O)N1C[C@@H]1[C@H]2N1C (stereo not given in full) | 8 | – | 51.2 | >300 | – | – | – | – | – | – | – | – | – | – | – | – | – | – | – | –
COC12[C@@H]3N[C@@H]3CN1C1=C(C(=O)C(NCCCl)=C(C)C1=O)[C@@H]2COC(N)=O (stereo not given in full) | 8 | 0.74 | 12.8 | 245 | – | – | -7 | – | – | – | – | – | – | – | – | – | – | – | – | –
COC12[C@@H]3N[C@@H]3CN1C1=C(C(=O)/C(=N/CCS)C(C)=C1O)[C@@H]2COC(N)=O (stereo not given in full) | 64 | 0.63 | 12.8 | 181 | 0.2 | 313 | -35 | 9.6 | 168 | 1.6 | 218% | – | -0.5 g | 190 | -0.5 | – | – | – | – | –
COC12[C@@H]3N[C@@H]3CN1C1=C(C(=O)/C(=N/CCN3CCOCC3)C(C)=C1O)[C@@H]2COC(N)=O (stereo not given in full) | 4 | – | 25.6 | 211 | 6.4 | 150 | – | 96 | 132 | 48 | – | – | – | – | – | – | – | – | – | –
CCN1CCCC1C/N=C1/C(=O)C2=C(C(O)=C1C)N1C[C@H]3N[C@H]3C1(OC)[C@H]2COC(N)=O (stereo not given in full) | 16 | – | 12.8 | 211 | 0.8 | 217 | -29 | – | – | – | – | – | – | – | – | – | – | – | – | –
CCSCC/N=C1/C(=O)C2=C(C(O)=C1C)N1C[C@@H]3[C@@H](N3C)C1(OC)[C@H]2COC(N)=O (stereo not given in full) | 4 | – | 25 | 322 | 6.4 | 200 | – | 48 | 143 | 24 | – | – | – | – | – | – | – | – | – | –
COC12[C@@H]3N[C@@H]3CN1C1=C(C(=O)/C(=N/CCN3CCCC3)C(C)=C1O)[C@@H]2COC(N)=O (stereo not given in full) | 32 | – | 12.8 | 211 | 0.4 | 194 | -64 | 5 | 125 | 5 | – | – | – | – | – | – | – | – | – | –
COC12[C@@H]3N[C@@H]3CN1C1=C(C(=O)/C(=N/CCc3ccc(O)cc3)C(C)=C1O)[C@@H]2COC(N)=O (stereo not given in full) | 16 | – | 25.6 | 288 | 1.6 | 218 | – | 48 | 125 | 12 | – | – | – | – | – | – | – | – | – | –
CC/N=C1/C(=O)C2=C(C(O)=C1C)N1C[C@H]3N[C@H]3C1(OC)[C@H]2COC(N)=O (stereo not given in full) | 32 | 0.35 | 12.8 | 322 | 0.8 | 250 | – | – | – | – | – | – | – | – | – | – | – | – | – | –
COC12[C@@H]3N[C@@H]3CN1C1=C(C(=O)/C(=N/CCN)C(C)=C1O)[C@@H]2COC(N)=O (stereo not given in full) | 8 | -0.84 | 3.3 | 156 | 0.4 | 178 | – | – | – | – | – | – | – | – | – | – | – | – | – | –
COCC/N=C1/C(=O)C2=C(C(O)=C1C)N1C[C@H]3N[C@H]3C1(OC)[C@H]2COC(N)=O (stereo not given in full) | 16 | -0.12 | 12.8 | 268 | 0.8 | 205 | -57 | 12 | 143 | 6 | 190% | -2 | -0.4 g | – | -1.7 | – | – | – | – | –
COC12[C@@H]3N[C@@H]3CN1C1=C(C(=O)C(NCCC#N)=C(C)C1=O)[C@@H]2COC(N)=O (stereo not given in full) | 16 | -0.49 | 6.4 | 268 | 0.4 | 232 | -40 | 12 | 130 | 3 | – | – | – | – | – | – | – | – | – | –
COC12[C@@H]3N[C@@H]3CN1C1=C(C(=O)C(NCCN(C)C)=C(C)C1=O)[C@@H]2COC(N)=O (stereo not given in full) | 32 | – | 12.8 | 161 | 0.4 | 233 | – | 12 | 136 | 6 | – | – | – | – | – | – | – | – | – | –
COC12[C@@H]3N[C@@H]3CN1C1=C(C(=O)C(N[C@@H]3CC3c3ccccc3)=C(C)C1=O)[C@@H]2COC(N)=O (stereo not given in full) | 16 | – | 25.6 | 233 | 1.6 | 200 | – | – | – | – | – | – | – | – | – | – | – | – | – | –
CO[C@@]12[C@H](COC(N)=O)C3=C(C(=O)C(C)=C(N)C3=O)N1C[C@@H]1N[C@@H]12 [MITOMYCIN] | 16 | – | 3.2 | – | – | 161 | -42 | 3 | 124 | 3 | – | -2.2 | -1.1 g | – | – | 0 | 0 | 160% and 127% | 190 | -0.7
